Results from different studies.

| Compound | test system | conditions | measurement | result |
| --- | --- | --- | --- | --- |
| C=CC(=O)N(C)CCOc1c(N)ncnc1-c1cc(F)cc(NC(=O)c2ccc(C3CC3)cc2F)c1C | human, blood | oral, 100 mg, single dose, healthy volunteers | Tmax | 1.03 h |
| CC(C)n1cc(C#N)c2cc(-n3cc(C(=O)O)cn3)ccc21 | human, plasma | oral, 10 mg, single dose, fasted, healthy volunteers | Tmax | 2.8 h |
| CC(C)(O)c1ccccc1-c1ccc2[nH]c(/C=C/c3ccc(C(F)(F)F)cc3)nc2c1 | male human, plasma | oral, 1 mg, single dose, fasted | Tmax | 4.44 h |
| Cn1cc(-c2ccc(S(=O)(=O)[C@@H]3C[C@@H](C(=O)NC4(C#N)CC4)N(C(=O)C4(C(F)(F)F)CC4)C3)c(C(F)(F)F)c2)cn1 | human, plasma | oral, 30 mg, single dose, fasted, healthy volunteers | Tmax | 4.51 h |
| O=C(Nc1cc(F)c(F)c(F)c1)c1ccc(F)c(S(=O)(=O)NCc2cccc(B(O)O)c2)c1 | male Sprague-Dawley rat, plasma | oral, 20 mg/kg | MRT(0-t) | 0.84 h |
| Cc1cn2nc(-c3cc(=O)n4cc(N5CCNC6(CC6)C5)ccc4n3)cc(C)c2n1 | rat, plasma |  | fraction unbound | 0.16 |
| CCc1cc(C(=O)NC)c2nccc(N3CCc4c(cc(Cn5ccnc5)cc4-c4cn(C)nc4C(F)(F)F)C3=O)c2c1 | male Sprague-Dawley rat, plasma | intravenous, 3 mg/kg | MRT(0-inf) | 0.4 h |
| C[C@@H](Nc1cc(F)cc(F)c1)c1cc(C(=O)N(C)C)cc2c(=O)cc(N3CCOCC3)oc12 | human, plasma | oral, 240 mg, patients | Tmax | 2 h |
| COc1ccc([C@@H]2CN(C(=O)[C@@H](O)CO)C[C@@]2(C)[C@@H](C)O)cc1OC1CN(c2ccc(C)cn2)C1 | human, plasma | oral, 10 mg, single dose, healthy volunteers | Tmax | 2 h |
| CCOC(=O)[C@@]12C[C@@H]1[C@@H](n1ccc3c(NC)nc(C#Cc4ccc(Cl)s4)nc31)[C@H](O)[C@@H]2O | male Sprague-Dawley rat, plasma | oral, 10 mg/kg | MRT | 2.75 h |
